CHO parental Ca – counter-screen for OX1R antagonists: effect in parental CHO cells; parental CHO-K1, ATP-induced calcium, Fluo-8 fluorescence; inhibition, % at 5.6 µM; hit rate 0.63% among 330,000;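 active = inhibition above that plate's mean sample inhibition plus 3 SD, cut at about 26% in these data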;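 also: 0% = ATP-challenged DMSO wells and 100% = DMSO wells without ATP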
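Material: Parental CHO cells | Reagent: ATP | Compound dosing: Single nominal dose of 5.6 µM per compound | Detection: Intracellular calcium via Fluo-8 no-wash fluorescent dye | Read-out: % inhibition of ATP-induced calcium mobilization | Benchmarks: Low control ATP plus DMSO, high control DMSO only | Replicates: Singlicate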
GalR3 antagonist – blocks the human galanin receptor 3 | hit rate 0.44% among 360,000 | O60755 | HEK293 GalR3-CNG cAMP membrane potential fluorescence; galR3 body fused to GalR1 C-terminus | inhibition, % at 3 µM | AID 651719;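 active = inhibition above the screen-wide average plus 3 SD, cut at about 13% in these data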;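 also: forskolin and galanin both at EC90 stimulate the cells; cAMP rise reported by CNG channel membrane potential dye signal; 0% = forskolin plus galanin with DMSO and 100% = forskolin alone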
Target sequence (O60755 1-299 limits assumed): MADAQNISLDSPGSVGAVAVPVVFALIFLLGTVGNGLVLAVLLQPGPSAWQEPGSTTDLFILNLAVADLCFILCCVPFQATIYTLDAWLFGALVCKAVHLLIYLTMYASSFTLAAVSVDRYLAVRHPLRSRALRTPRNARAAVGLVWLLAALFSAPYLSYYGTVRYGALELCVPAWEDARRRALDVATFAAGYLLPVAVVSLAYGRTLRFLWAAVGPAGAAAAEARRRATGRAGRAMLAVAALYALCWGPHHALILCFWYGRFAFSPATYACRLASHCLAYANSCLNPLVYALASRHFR
OX1R antag-1 – antagonists of human orexin 1 receptor (OX1R) | O43613 | OX1R-expressing cells, FRET antagonist read-out | inhibition, % at 6.6 µM | hit rate 1.8% among 330,000; in the data active = inhibition mostly above about 38%, no sharp cut-off; inactive = mostly below about 40%;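 also: 0% = agonist challenge alone and 100% = reference antagonist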
OX1R antag-2 – blocks the human orexin 1 receptor; O43613; CHO/OX1R cells, Fluo-8 calcium fluorescence, orexin A; hit rate 0.43% among 330,000; inhibition, % at 5 µM;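 active = inhibition above its plate's threshold, mean inhibition of all tested compounds on the plate plus 3 SD, cut at about 37% in these data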;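 also: 0% = orexin A challenge wells and 100% = SB-334867-A antagonist wells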
TAAR1 antag – antagonists of human TAAR1; Q96RJ0; CHO RD-HGA16 TAAR1, Fluo-8 calcium fluorescence, antagonist; inhibition, % at 3 µM; hit rate 1.5% among 360,000;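 active = inhibition above a per-plate cutoff, the mean inhibition of test compounds on that plate plus 3 SD, cut at about 49% in these data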;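 also: 0% = DMSO plus EC80 beta-PEA response and 100% = DMSO alone without agonist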
Target sequence (Q96RJ0 whole entry, looked up): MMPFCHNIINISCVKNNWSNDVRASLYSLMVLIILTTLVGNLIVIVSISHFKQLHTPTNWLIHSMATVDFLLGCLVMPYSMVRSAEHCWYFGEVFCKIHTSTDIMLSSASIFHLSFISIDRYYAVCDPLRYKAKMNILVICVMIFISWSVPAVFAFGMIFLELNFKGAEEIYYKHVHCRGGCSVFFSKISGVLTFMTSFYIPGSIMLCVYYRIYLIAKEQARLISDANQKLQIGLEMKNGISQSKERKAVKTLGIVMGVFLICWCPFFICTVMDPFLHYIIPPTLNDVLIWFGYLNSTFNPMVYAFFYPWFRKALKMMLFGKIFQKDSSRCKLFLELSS
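Material: CHO RD-HGA16 cells bearing hTAAR1; compound dosing: one-point dosing, 3 µM nominal final; schedule: dye loading 75 min at 37 °C, then 30 min room temperature; measured by: calcium fluorescence with Fluo-8; control set: vehicle and agonist controls; replication: n of 1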
TAAR1 agonist – human TAAR1 agonism; activation, % at 3 µM; Q96RJ0; CHO RD-HGA16 TAAR1, Fluo-8 calcium fluorescence; vehicle wells 0%, saturating PEA agonist 100%; hit rate 0.99% among 360,000;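 active = activation above the mean activation of all test compounds in the run plus 3 SD, cut at about 38% in these data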
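System: CHO-derived RD-HGA16 cells with stable Gα16 and human TAAR1 / Times: 17-24 h plating, Fluo-8 75 min 37 °C, 30 min RT / Technique: calcium-sensitive Fluo-8 signal, excitation 470-495, emission 515-575 nm / Measure: % activation relative to PEA EC100 response / Benchmarks: DMSO and PEA EC100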
OX1R HTRF conf – confirmation of human orexin 1 receptor antagonists, HTRF format. shares compounds with OX1R antag-1. hit rate 49% among 1,800. OX1R-expressing cells, HTRF antagonist assay. AID 492964. inhibition, % at 6.6 µM; in the data active = inhibition above about 55%;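 also: CHO cells expressing OX1R stimulated with orexin A at about EC80; 0% = agonist challenge alone and 100% = reference antagonist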
CHO-K1 HTRF cnt – signal in parental CHO-K1 cells, OX1R antagonist counter-screen; shares compounds with OX1R antag-1; HTRF counterscreen; inhibition, % at 6.6 µM; hit rate 48% among 1,800; AID 493232; in the data active = inhibition above about 17%;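 also: 0% = agonist challenge with vehicle and 100% = vehicle alone without agonist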
Numbers without * were called inactive; x = no result given; + = active, no number. Compounds with a hit are over-represented: about 4.3% of the library has one in this group of screens.

SMILES | CHO parental Ca | GalR3 antagonist | OX1R antag-1 | OX1R antag-2 | TAAR1 antag | TAAR1 agonist | OX1R HTRF conf | CHO-K1 HTRF cnt
NCCCC[C@@H]1NC(=O)c2cc([N+](=O)[O-])cc(I)c2SC[C@@H](C(=O)NCC(N)=O)NC(=O)CNC1=O | -1 | x | 87* | -15 | x | x | 31 | 56*
COc1cccc(OC)c1C(=O)OCC(=O)NCCNC(=O)COC(=O)c1c(OC)cccc1OC | x | -8 | x | x | -14 | 0 | x | x
N=c1c(C(=O)NCc2ccccc2)cc2c(=O)n3ccccc3nc2n1Cc1ccco1 | -25 | -4 | 78* | -16 | 13 | 0 | 32 | 11
CN(C)CCCN(C(=O)c1ccc(S(=O)(=O)N(C)Cc2ccccc2)cc1)c1nc2cc3c(cc2s1)OCO3 | -16 | -3 | 36 | -24 | 44 | 37 | x | x
CCOC(=O)c1cc2[nH]c3ccccc3c2[n+](-c2ccc([N+](=O)[O-])cc2)c1N | -13 | -3 | 138* | -1 | -8 | 4 | 57* | 69*
O=C1c2ccccc2-c2onc3ccc(N4CCCC4)c1c23 | x | -9 | x | x | 40 | 35 | x | x
Cc1[nH]c2ccccc2c1/C=N/Nc1nncn1N | -4 | -3 | 139* | 21 | -16 | 3 | 17 | 10
COc1cc(C(=O)NNC(=O)/C=C/c2ccccc2)cc(OC)c1OC | -5 | -5 | 15 | -17 | -10 | 3 | x | x
CC1(C(=O)Nc2ccc(Cl)c(C(F)(F)F)c2)Cc2c(-c3ccc(C(N)=O)cc3)ccnc2O1 (stereo not drawn) | x | -9 | x | x | 4 | 30 | x | x
COCCCn1c(=N)c(C(N)=S)cc2c(=O)n3cccc(C)c3nc21 | -28 | 1 | 82* | -10 | -10 | 0 | 39 | 49*
c1ccc2c(c1)CC/C2=N/Nc1nc2ccccc2[nH]1 | -34 | -3 | 25 | -39 | -11 | 3 | x | x
O=C(CNC(=O)c1ccccc1)N/N=C/c1ccc([N+](=O)[O-])o1 | -12 | -6 | 98* | -5 | -14 | 9 | 50 | 75*
CCOC(=O)c1cc2c(=O)n3ccccc3nc2n(CC2CCCO2)c1=NC(C)=O (stereo not drawn) | -17 | -2 | 108* | -27 | -18 | 6 | 39 | 56*
O=C(N/N=C/c1c(Cl)[nH]c2ccccc12)c1ccc2c(c1)OCCO2 | 2 | -1 | 79* | 3 | 15 | 6 | 86* | -3
O=C(CN1c2cccc3cccc(c23)S1(=O)=O)NCc1ccc(Cl)cc1 | -32 | 1 | 9 | -7 | 12 | 12 | x | x
COc1ccc(-c2ccc(SCC(=O)N3CC(=O)Nc4ccccc43)nn2)cc1 | -5 | -9 | 97* | -18 | 11 | 5 | 19 | 6
Cc1cccc(C(=O)Nc2ccc(S(=O)(=O)N3CCOCC3)cc2C)c1 | 6 | -8 | 21 | -1 | 15 | 1 | x | x
CCCCNC(=O)c1cc2c(=O)n3cccc(C)c3nc2n(CCN2CCOCC2)c1=N | -38 | -2 | 112* | -24 | -7 | -2 | 50 | 55*
O=C(COC(=O)CC1CCS(=O)(=O)C1)Nc1ccc(F)cc1 (stereo not drawn) | 7 | -5 | 1 | 6 | -9 | 7 | x | x
Cc1noc(C)c1COC(=O)c1cc(S(=O)(=O)N2CCOCC2)ccc1F | -11 | -2 | 20 | -16 | -3 | 17 | x | x
COc1ccc(CCN2C(=O)c3cccnc3C2=O)cc1OC | -6 | -3 | 82* | -11 | -1 | 9 | 31 | 21*
COc1ccc(C(=O)NCC(=O)NCC(=O)OCc2ccc(Br)cc2)cc1 | -17 | -5 | 25 | -31 | -35 | -1 | x | x
O=C(N/N=C/c1ccc2nccnc2c1)c1ccc(Br)cc1 | -23 | 2 | 21 | -13 | 2 | 3 | x | x
CN(CCO)c1ccc([N+](=O)[O-])cc1C(=O)O | 2 | -2 | 80* | 1 | 2 | 6 | 21 | 25*
O=c1ccnc(Sc2ncccc2[N+](=O)[O-])[nH]1 | -1 | -2 | 92* | -30 | -7 | 10 | 49 | 47*
SMILES | CHO parental Ca | GalR3 antagonist | OX1R antag-1 | OX1R antag-2 | TAAR1 antag | TAAR1 agonist | OX1R HTRF conf | CHO-K1 HTRF cnt
CCCCn1c(N)c(N(CC(C)C)C(=O)c2ccc(Br)s2)c(=O)[nH]c1=O | -15 | -1 | 20 | -27 | -31 | 3 | x | x
NS(=O)(=O)c1ccc(NN=C2CCN(Cc3ccccc3)CC2)c([N+](=O)[O-])c1 | -3 | -4 | 83* | 8 | -24 | 4 | 19 | 7
O=C(Nc1ccc(C(=O)O)cc1)Nc1ccc([N+](=O)[O-])cc1 | -9 | -10 | 9 | -10 | 11 | 2 | x | x
COc1ccc(S(=O)(=O)n2nc(-c3cc(OC)c(OC)c(OC)c3)cc2N)cc1OC | -20 | -1 | 16 | -37 | -10 | 0 | x | x
CCOC(=O)c1cccc(NC(=O)CCCn2c(=O)c3cccn3c3cccnc32)c1 | -23 | -7 | 80* | -9 | -13 | 0 | 80* | 8
O=C(O/C(=C/c1ccccc1)C(F)(F)F)c1ccccc1 | x | 1 | x | x | -8 | 0 | x | x
CCOc1ccc(NC(=O)CSc2nnc(C3CC3)n2C2CC2)cc1 | -3 | -2 | 2 | 5 | -2 | 4 | x | x
O=C(O)CCCCCNc1ccc2nsnc2c1[N+](=O)[O-] | -1 | -1 | 117* | 0 | 4 | 0 | 74* | 112*
O=[N+]([O-])c1ccc2c(c1)nc1n2CCN(CC2CCCO2)C1 (stereo not drawn) | -8 | -3 | 81* | -14 | -34 | 3 | 43 | 27*
O=C(CCNC(=O)c1ccc([N+](=O)[O-])cc1)N/N=C/c1ccc(F)cc1 | 7 | -6 | 78* | -27 | 9 | 12 | 24 | 27*
COc1ccc(OC)c(/C=N/NC(=O)c2cc[n+](Cc3ccccc3)cc2)c1 | -2 | -5 | 108* | -12 | -2 | 0 | 64* | 46*
COc1ccc(C(=O)C[n+]2ccc(-c3nnc4n3CCC4)cc2)cc1 | -4 | -2 | 85* | -8 | -13 | 6 | 64* | 50*
CCOc1ccc(CC(=O)Nc2sc(Cc3ccccc3)cc2C(N)=O)cc1OCC | -17 | -5 | 79* | 14 | -38 | 2 | 88* | 2
CC(=O)Nc1ccc(Nc2ccc3nonc3c2[N+](=O)[O-])cc1 | -1 | 2 | + | -4 | -2 | 0 | 55* | 93*
Cn1c(CSCc2ccc(Cl)cc2)n[nH]c1=S | 6 | -3 | 12 | -7 | -3 | 0 | x | x

Compound activity from PubChem.
